Data reported in ChEMBL document CHEMBL1157250, “Bioactive dibenzylbutyrolactone and dibenzylbutanediol lignans from Peperomia duclouxii” (J Nat Prod, 2006).

Columns and labels:
[1] = Reversal of multidrug resistance in human 2780AD cells assessed as accumulation of calcein at 0.25 ug/mL after 15 mins by fluorescence technique relative to verapamil; assay type: functional, A2780 ADR
In short: (§1)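 Same 2780AD set-up: 24 h pre-culture, then a 15 min compound pre-exposure (DMSO/PBS(-) dilution), calcein AM added (1 µM in PBS(-) as added) for 60 min, cold PBS(-) washes, and a calcein fluorescence read. Accumulation is expressed relative to that obtained with verapamil at the same concentration, mean of triplicates.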

[2] = Reversal of multidrug resistance in human 2780AD cells assessed as accumulation of calcein at 0.25 ug/mL after 15 mins by fluorescence technique relative to control; assay type: functional, A2780 ADR
In short: (§2)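 MDR ovarian 2780AD cells (RPMI-1640, 10% FBS), ca. 1 × 10^5 per well, held 24 h at 37 °C in 5% CO2. Compounds in DMSO diluted with PBS(-) were added 15 min before calcein AM (1 µM in PBS(-) as added), incubated 60 min, then washed with cold PBS(-). Calcein fluorescence is given as a percentage of untreated control, mean of triplicates.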

HepG2 = experiment: Growth inhibition of human HepG2 cells after 48 hrs by WST8 assay; assay type: functional, cell-based; details: HepG2, 48 h
In short: (§3)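 Cells seeded at ca. 5000 per well, held 24 h at 37 °C in 5% CO2, then exposed 48 h to samples dissolved in DMSO. Media with 10% FBS: WI-38 in Eagle's MEM, VA-13 in RITC 80-7, HepG2 in D-MEM. WST-8 formazan read at 450 nm. Viability is background-corrected versus control, IC50 is taken from viability–concentration plots, and values are means of three independent experiments.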

[3] = Growth inhibition of human WI38 cells after 48 hrs by WST8 assay; assay type: cell-based; details: WI-38, 48 h; in short: as §3
[4] = Reversal of multidrug resistance in human 2780AD cells assessed as accumulation of calcein at 2.5 ug/mL after 15 mins by fluorescence technique relative to verapamil; assay type: functional, A2780 ADR; in short: as §1
[5] = Reversal of multidrug resistance in human 2780AD cells assessed as accumulation of calcein at 25 ug/mL after 15 mins by fluorescence technique relative to control; assay type: functional, A2780 ADR; in short: as §2
[6] = Reversal of multidrug resistance in human 2780AD cells assessed as accumulation of calcein at 2.5 ug/mL after 15 mins by fluorescence technique relative to control; assay type: functional, A2780 ADR; in short: as §2
WI-38 VA13 = experiment: Growth inhibition of human VA13 cells after 48 hrs by WST8 assay; assay type: functional, cell-based; details: WI-38 VA13, 48 h; in short: as §3
[7] = Reversal of multidrug resistance in human 2780AD cells assessed as accumulation of calcein at 25 ug/mL after 15 mins by fluorescence technique relative to verapamil; assay type: functional, A2780 ADR; in short: as §1

IC50 (HepG2) [µM]	Compound	Activity [1] [%]	Activity [2] [%]	IC50 [3] [µM]	Activity [4] [%]	Activity [5] [%]	Activity [6] [%]	IC50 (WI-38 VA13) [µM]	Activity [7] [%]
200	COc1cc(C[C@@H]2C(=O)OC[C@H]2Cc2cc(OC)c3c(c2)OCO3)ccc1O	74	77	> 259	89	85	86	210	64
208	COc1cc(C[C@@H]2COC(=O)[C@H]2Cc2cc(OC)c3c(c2)OCO3)cc2c1OCO2	104	93	> 241	86	116	91	130	81
> 260	COc1cc(C[C@@H]2COC(=O)[C@H]2Cc2ccc3c(c2)OCO3)cc2c1OCO2	102	91	> 260	70	96	74	> 260	67
26.4	COc1cc(C[C@@H]2C(=O)OC[C@H]2Cc2ccc3c(c2)OCO3)cc2c1OCO2	90	80	> 260	103	124	109	23.2	86
> 260	COc1cc(C[C@@H]2C(=O)OC[C@H]2Cc2ccc3c(c2)OCO3)cc(OC)c1O	90	93	> 259	97	127	94	183	96
162	COc1cc(C[C@@H]2C(=O)OC[C@H]2Cc2cc(OC)c3c(c2)OCO3)cc(O)c1O	110	98	141	86	120	91	181	84

The remaining lines, values behind:

Compound	IC50 (HepG2) [µM]	Activity [1] [%]	Activity [2] [%]	IC50 [3] [µM]	Activity [4] [%]	Activity [5] [%]	Activity [6] [%]	IC50 (WI-38 VA13) [µM]	Activity [7] [%]
COc1cc(C[C@@H]2C(=O)OC[C@H]2Cc2cc(OC)c3c(c2)OCO3)cc(OC)c1OC	42.8	92	96	> 232	102	155	99	118	116
COc1cc(C(=O)[C@@H]2C(=O)OC[C@H]2Cc2cc(OC)c3c(c2)OCO3)cc(OC)c1O	185	–	–	172	–	–	–	127	–
COc1cc(/C=C2/C(=O)OC[C@H]2Cc2cc(OC)c3c(c2)OCO3)cc(OC)c1O	198	87	90	241	93	114	90	157	86
COc1cc([C@@H](O)[C@H]2C(=O)OC[C@@H]2Cc2cc(OC)c3c(c2)OCO3)cc(OC)c1O	> 231	88	91	> 231	96	104	93	229	78
COc1cc(C[C@@H](CO)[C@H](CO)Cc2cc(OC)c3c(c2)OCO3)cc2c1OCO2	151	93	97	185	107	121	103	219	91
COc1cc(C[C@H](COC(C)=O)[C@@H](COC(C)=O)Cc2cc(OC)c3c(c2)OCO3)cc2c1OCO2	> 199	–	–	> 199	–	–	–	> 199	–
COc1cc(C[C@@H]2C(=O)OC[C@H]2Cc2cc(OC)c3c(c2)OCO3)cc(OC)c1O	204	83	86	195	94	129	91	130	97
COc1cccc2c1C(=O)c1c(O)c3c(c(O)c1C2=O)C[C@@](O)(C(=O)CO)C[C@@H]3O[C@H]1C[C@H](N)[C@H](O)[C@H](C)O1 [DOXORUBICIN]	0.69	–	–	0.38	–	–	–	0.22	–
CC(=O)O[C@H]1C(=O)[C@@]2(C)[C@H]([C@H](OC(=O)c3ccccc3)[C@]3(O)C[C@H](OC(=O)[C@H](O)[C@@H](NC(=O)c4ccccc4)c4ccccc4)C(C)=C1C3(C)C)[C@]1(OC(C)=O)CO[C@@H]1C[C@@H]2O [PACLITAXEL]	6.9	–	–	0.034	–	–	–	0.0043	–
COc1ccc(CCN(C)CCCC(C#N)(c2ccc(OC)c(OC)c2)C(C)C)cc1OC (centres undefined) [VERAPAMIL]	–	–	104	–	–	144	106	–	–
